We go through 17 compounds from ChEMBL document CHEMBL3352485 (J Med Chem, 2014).

The EC50 is the concentration at which the effect is half-maximal. Broadly, the Ki is the equilibrium dissociation constant of an inhibitor or competing ligand from its target.

Assay [1] deals with T1, KiSS-1 receptor (Homo sapiens, UniProt Q969F8). The experiment in a line: Agonist activity at human KISS1R transfected in CHO cells assessed as intracellular calcium flux after 24 hrs by functional FLIPR assay. It is filed as cell-based. In a few lines: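 CHO cells stably expressing human KISS1R were seeded at 15 000 cells/mL, cultured 24 h, then loaded with fluo-3 for 1 h at 37 °C in HBSS/HEPES (pH 7.4) with probenecid and FBS. Cells were washed in HBSS with 2.5 mM probenecid. Peptides came from 1 mM DMSO stocks diluted in buffer containing probenecid, 0.2% BSA and 0.1% CHAPS. Fluorescence was recorded on FLIPR for 3 min; peak counts over 0–180 s gave agonist activity.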
(A change in cytosolic calcium serves as a functional read-out for many receptors and channels.)

For assay [2], the target named is T2, KiSS-1 receptor (Rattus norvegicus, UniProt Q924U1). The experiment in a line: Agonist activity at rat KISS1R transfected in CHO cells assessed as intracellular calcium flux after 24 hrs by functional FLIPR assay. Type of assay: cell-based.
The target of assay [3] is T1, KiSS-1 receptor. Put plainly: Displacement of radioligand from human KISS1R transfected in CHO cells. Type of assay: cell-based. In a few lines:
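Binding used membrane fractions prepared from CHO cells expressing recombinant human KISS1R.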

In assay [4] the target is T2, KiSS-1 receptor. Put plainly: Displacement of radioligand from rat KISS1R transfected in CHO cells. It is filed as cell-based.
For assay [5], the system named is Rattus norvegicus. The experiment in a line: Testosterone-suppressive activity in Crl:CD(SD) rat assessed as number of animal with plasma testosterone level below the limit of detection at 2 nmol/hr, sc through osmotic pumps measured after 6 days by RIA. It is filed as functional. In a few lines:
(§1)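 Peptide was dissolved in distilled water or 50% DMSO as 0.1–2 mM pump solutions and delivered by ALZET osmotic pumps implanted subcutaneously in the back of 9-week-old male Crl:CD(SD) rats (n = 5) under ether. Controls received distilled-water pumps. After 6 days, rats were decapitated and plasma was recovered with aprotinin/EDTA. Testosterone was measured by RIA, and the number of rats below the detection limit (0.04 ng/mL) was counted.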

Assay [6] has as its system Rattus norvegicus. The experiment in a line: Testosterone-suppressive activity in Crl:CD(SD) rat assessed as number of animal with plasma testosterone level below the limit of detection at 0.5 nmol/hr, sc through osmotic pumps measured after 6 days by RIA. It is filed as functional. In a few lines:
as §1

The subject of assay [7] is Rattus norvegicus. Put plainly: Testosterone-suppressive activity in Crl:CD(SD) rat assessed as number of animal with plasma testosterone level below the limit of detection at 0.1 nmol/hr, sc through osmotic pumps measured after 6 days by RIA. It is filed as functional. The method, boiled down:
as §1

The test system of assay [8] is Rattus norvegicus. The experiment in a line: Testosterone-suppressive activity in Crl:CD(SD) rat assessed as number of animal with plasma testosterone level below the limit of detection at 0.3 nmol/hr, sc through osmotic pumps measured after 6 days by RIA. Type of assay: functional. The method, boiled down:
as §1

SMILES strings stand for the structures.

T2 sequence (Q924U1 whole entry): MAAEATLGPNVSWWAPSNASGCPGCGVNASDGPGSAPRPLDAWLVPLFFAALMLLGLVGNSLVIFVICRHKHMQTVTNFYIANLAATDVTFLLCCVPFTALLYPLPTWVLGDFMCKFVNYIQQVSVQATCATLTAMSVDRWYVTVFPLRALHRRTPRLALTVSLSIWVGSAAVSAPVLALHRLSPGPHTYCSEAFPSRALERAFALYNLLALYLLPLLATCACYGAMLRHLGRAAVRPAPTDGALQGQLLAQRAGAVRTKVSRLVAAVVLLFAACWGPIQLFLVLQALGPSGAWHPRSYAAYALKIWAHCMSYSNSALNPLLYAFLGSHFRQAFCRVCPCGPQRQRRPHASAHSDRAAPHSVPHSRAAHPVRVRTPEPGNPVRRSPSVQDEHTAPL
T1 sequence (Q969F8 whole entry): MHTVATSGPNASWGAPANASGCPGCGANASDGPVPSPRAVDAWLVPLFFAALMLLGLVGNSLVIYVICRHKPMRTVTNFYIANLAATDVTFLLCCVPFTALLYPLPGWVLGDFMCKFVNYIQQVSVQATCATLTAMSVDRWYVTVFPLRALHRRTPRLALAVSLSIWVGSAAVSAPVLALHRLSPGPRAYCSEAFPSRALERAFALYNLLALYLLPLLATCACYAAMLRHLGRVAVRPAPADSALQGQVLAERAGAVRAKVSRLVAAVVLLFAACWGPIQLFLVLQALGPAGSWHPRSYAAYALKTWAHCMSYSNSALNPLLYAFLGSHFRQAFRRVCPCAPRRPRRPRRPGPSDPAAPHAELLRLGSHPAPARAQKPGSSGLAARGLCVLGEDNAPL

For the compound `CNC(=N)NCCC[C@H](NC(=O)[C@H](CC(C)C)NC(=O)NNC(=O)[C@H](Cc1ccccc1)NC(=O)[C@@H](NC(=O)[C@H](CC(N)=O)NC(=O)[C@@H](Cc1ccncc1)NC(=O)[C@H](N)Cc1ccc(O)cc1)C(C)(C)C)C(=O)N[C@@H](Cc1c[nH]c2ccccc12)C(N)=O`, the EC50 on KiSS-1 receptor [1] is 1.5 nM; at KiSS-1 receptor [2], 22 nM.

As for `CNC(=N)NCCC[C@H](NC(=O)[C@H](CC(C)C)NC(=O)NNC(=O)[C@H](Cc1ccccc1)NC(=O)[C@@H](NC(=O)[C@H](CC(N)=O)NC(=O)[C@@H](Cc1c[nH]c2ccccc12)NC(=O)[C@@H](Cc1ccc(O)cc1)NC(=O)C1CC1)[C@@H](C)O)C(=O)N[C@@H](Cc1c[nH]c2ccccc12)C(N)=O`, the EC50 on KiSS-1 receptor [1] is 0.82 nM; on KiSS-1 receptor [2], 4.2 nM. For the same compound, the Ki at KiSS-1 receptor [3] came out at 0.034 nM; at KiSS-1 receptor [4], 0.087 nM.

On to `CNC(=N)NCCC[C@H](NC(=O)[C@H](CC(C)C)NC(=O)NNC(=O)[C@H](Cc1ccccc1)NC(=O)[C@@H](NC(=O)[C@H](CC(N)=O)NC(=O)[C@@H](Cc1ccncc1)NC(=O)[C@H](N)Cc1ccc(O)cc1)c1ccccc1)C(=O)N[C@@H](Cc1c[nH]c2ccccc12)C(N)=O`, for which the EC50 on KiSS-1 receptor [1] is 4.4 nM; on KiSS-1 receptor [2], 110 nM.

For the compound `CNC(=N)NCCC[C@H](NC(=O)[C@H](CC(C)C)NC(=O)NNC(=O)[C@H](Cc1ccccc1)NC(=O)[C@H](CO)NC(=O)[C@H](C)NC(=O)[C@@H](Cc1ccncc1)NC(=O)[C@H](N)Cc1ccc(O)cc1)C(=O)N[C@@H](Cc1c[nH]c2ccccc12)C(N)=O`, the EC50 at KiSS-1 receptor [1] came out at 0.7 nM; on KiSS-1 receptor [2], 9.3 nM. For the same compound, the Activity with Rattus norvegicus [5] is recorded as 0%. Besides, the Ki at KiSS-1 receptor [3] turned out to be 0.2 nM; at KiSS-1 receptor [4], 3.6 nM.

For the compound `CNC(=N)NCCC[C@H](NC(=O)[C@H](CC(C)C)NC(=O)NNC(=O)[C@H](Cc1ccccc1)NC(=O)[C@@H](NC(=O)[C@H](CC(N)=O)NC(=O)[C@@H](Cc1ccncc1)NC(=O)[C@H](N)Cc1ccc(O)cc1)[C@@H](C)O)C(=O)N[C@@H](Cc1c[nH]c2ccccc12)C(N)=O`, the EC50 on KiSS-1 receptor [1] worked out at 1.6 nM; at KiSS-1 receptor [2] it was 5.7 nM. Affinity at KiSS-1 receptor [3] was put at a Ki of 0.086 nM.

On to `CNC(=N)NCCC[C@H](NC(=O)[C@H](CC(C)C)NC(=O)NNC(=O)[C@H](Cc1ccccc1)NC(=O)[C@@H]1CC(O)CN1C(=O)[C@H](CC(N)=O)NC(=O)[C@@H](Cc1ccncc1)NC(=O)[C@H](N)Cc1ccc(O)cc1)C(=O)N[C@@H](Cc1c[nH]c2ccccc12)C(N)=O` (stereo partly drawn), for which the concentration for a half-maximal effect (EC50) is 2.8 nM on KiSS-1 receptor [1] and 95 nM on KiSS-1 receptor [2].

With `CNC(=N)NCCC[C@H](NC(=O)[C@H](CC(C)C)NC(=O)NNC(=O)[C@H](Cc1ccccc1)NC(=O)[C@H](CO)NC(=O)[C@@H](NC(=O)[C@@H](Cc1ccncc1)NC(=O)[C@H](N)Cc1ccc(O)cc1)[C@@H](C)O)C(=O)N[C@@H](Cc1c[nH]c2ccccc12)C(N)=O`, the EC50 at KiSS-1 receptor [1] was 1.3 nM; on KiSS-1 receptor [2], 32 nM.

For `CNC(=N)NCCC[C@H](NC(=O)[C@H](CC(C)C)NC(=O)NNC(=O)[C@H](Cc1ccccc1)NC(=O)[C@H](CO)NC(=O)[C@H](C)NC(=O)[C@@H](Cc1c[nH]c2ccccc12)NC(=O)[C@H](N)Cc1ccc(O)cc1)C(=O)N[C@@H](Cc1c[nH]c2ccccc12)C(N)=O`, the values for the EC50 on KiSS-1 receptor [1] and on KiSS-1 receptor [2] were 0.49 nM and 6.8 nM, respectively.

In the case of `CNC(=N)NCCC[C@H](NC(=O)[C@H](CC(C)C)NC(=O)NNC(=O)[C@H](Cc1ccccc1)NC(=O)[C@@H](NC(=O)[C@H](C)NC(=O)[C@@H](Cc1c[nH]c2ccccc12)NC(=O)[C@H](N)Cc1ccc(O)cc1)[C@@H](C)O)C(=O)N[C@@H](Cc1c[nH]c2ccccc12)C(N)=O`, the EC50 on KiSS-1 receptor [1] came out at 0.63 nM; on KiSS-1 receptor [2] it was 13 nM.

In the case of `CNC(=N)NCCC[C@H](NC(=O)[C@H](CC(C)C)NC(=O)NNC(=O)[C@H](Cc1ccccc1)NC(=O)[C@@H](NC(=O)[C@H](CC(N)=O)NC(=O)[C@@H](Cc1ccncc1)NC(=O)[C@H](N)Cc1ccc(O)cc1)C(C)C)C(=O)N[C@@H](Cc1c[nH]c2ccccc12)C(N)=O`, the concentration for a half-maximal effect (EC50) on KiSS-1 receptor [1] was 1.8 nM; on KiSS-1 receptor [2], 12 nM. Moreover, the results for the Activity in the assay with Rattus norvegicus [5] and in the assay with Rattus norvegicus [6] were 80% and 0%, respectively. This compound displayed a Ki on KiSS-1 receptor [3] of 0.052 nM.

Regarding `CNC(=N)NCCC[C@H](NC(=O)[C@H](CC(C)C)NC(=O)NNC(=O)[C@H](Cc1ccccc1)NC(=O)[C@H](Cc1c[nH]c2ccccc12)NC(=O)[C@H](CC(N)=O)NC(=O)[C@@H](Cc1ccncc1)NC(=O)[C@H](N)Cc1ccc(O)cc1)C(=O)N[C@@H](Cc1c[nH]c2ccccc12)C(N)=O`, the results for the EC50 at KiSS-1 receptor [1] and on KiSS-1 receptor [2] were 0.59 nM and 7.4 nM, respectively.

Take `CNC(=N)NCCC[C@H](NC(=O)[C@H](CC(C)C)NC(=O)NNC(=O)[C@H](Cc1ccccc1)NC(=O)[C@@H]1CCCN1C(=O)[C@H](CC(N)=O)NC(=O)[C@@H](Cc1ccncc1)NC(=O)[C@H](N)Cc1ccc(O)cc1)C(=O)N[C@@H](Cc1c[nH]c2ccccc12)C(N)=O`: the figures for the EC50 on KiSS-1 receptor [1] and at KiSS-1 receptor [2] were 1.2 nM and 13 nM, respectively. The compound further registered an inhibitory constant (Ki) at KiSS-1 receptor [3] of 0.096 nM. Also, the Activity with Rattus norvegicus [6] was 20%.

For `CNC(=N)NCCC[C@H](NC(=O)[C@H](CC(C)C)NC(=O)NNC(=O)[C@H](Cc1ccccc1)NC(=O)[C@@H](NC(=O)[C@H](CC(N)=O)NC(=O)[C@@H](Cc1c[nH]c2ccccc12)NC(=O)[C@@H](Cc1ccc(O)cc1)NC(=O)c1ccccc1)[C@@H](C)O)C(=O)N[C@@H](Cc1c[nH]c2ccccc12)C(N)=O`, the EC50 came out at 0.44 nM at KiSS-1 receptor [1] and 1.7 nM at KiSS-1 receptor [2]. At KiSS-1 receptor [3], this compound registered a Ki of 0.027 nM. For the same compound, the Activity in the assay on Rattus norvegicus [7] is 0 rats (n = 5).

As to `CC[C@H](NC(=O)[C@@H](Cc1c[nH]c2ccccc12)NC(=O)[C@H](N)Cc1ccc(O)cc1)C(=O)N[C@@H](CO)C(=O)N[C@@H](Cc1ccccc1)C(=O)NNC(=O)N[C@@H](CC(C)C)C(=O)N[C@@H](CCCNC(=N)NC)C(=O)N[C@@H](Cc1c[nH]c2ccccc12)C(N)=O`, the EC50 at KiSS-1 receptor [1] turned out to be 0.64 nM; at KiSS-1 receptor [2], 2.8 nM. The Activity in the assay on Rattus norvegicus [5] is on record as 0%. In addition, the inhibitory constant (Ki) was found to be 0.12 nM at KiSS-1 receptor [3] and 0.83 nM on KiSS-1 receptor [4].

Turning to `CNC(=N)NCCC[C@H](NC(=O)[C@H](CC(C)C)NC(=O)NNC(=O)[C@H](Cc1ccccc1)NC(=O)[C@@H](NC(=O)[C@H](CC(N)=O)NC(=O)[C@@H](Cc1c[nH]c2ccccc12)NC(=O)[C@H](N)Cc1ccc(O)cc1)C(C)C)C(=O)N[C@@H](Cc1c[nH]c2ccccc12)C(N)=O`, the EC50 at KiSS-1 receptor [1] turned out to be 0.31 nM; at KiSS-1 receptor [2], 2.2 nM. On KiSS-1 receptor [3], this compound registered a Ki of 0.028 nM. Also, in the assay on Rattus norvegicus [6], the Activity was found to be 0%.

Take `CNC(=N)NCCC[C@H](NC(=O)[C@H](CC(C)C)NC(=O)NNC(=O)[C@H](Cc1ccccc1)NC(=O)[C@H](CO)NC(=O)[C@H](CC(N)=O)NC(=O)[C@@H](Cc1ccncc1)NC(=O)[C@H](N)Cc1ccc(O)cc1)C(=O)N[C@@H](Cc1c[nH]c2ccccc12)C(N)=O`: the figures for the EC50 on KiSS-1 receptor [1] and at KiSS-1 receptor [2] were 0.87 nM and 6 nM, respectively. In addition, the Activity is listed as 80% in the assay on Rattus norvegicus [5], 60% in the assay with Rattus norvegicus [6], 40% in the assay on Rattus norvegicus [8] and 0 rats (n = 5) with Rattus norvegicus [7]. In addition, the Ki at KiSS-1 receptor [3] turned out to be 0.074 nM; on KiSS-1 receptor [4], 0.13 nM.

Regarding `CC(C)C[C@H](NC(=O)CNC(=O)[C@H](Cc1ccccc1)NC(=O)[C@H](CO)NC(=O)[C@H](CC(N)=O)NC(=O)[C@H](Cc1c[nH]c2ccccc12)NC(=O)[C@H](CC(N)=O)NC(=O)[C@@H](N)Cc1ccc(O)cc1)C(=O)N[C@@H](CCCNC(=N)N)C(=O)N[C@@H](Cc1ccccc1)C(N)=O` [KISSPEPTIN-10], the EC50 on KiSS-1 receptor [1] was determined as 0.96 nM. Besides, the inhibitory constant (Ki) on KiSS-1 receptor [3] was determined as 0.035 nM.
